Measured values from different studies.
Lines come from different studies, so protocols differ.
Cell line: MDA-MB-435
Effect on: cell growth or viability

CC(C)C[C@H](NC(=O)[C@H](Cc1ccccc1)NC(=O)c1cnccn1)B(O)O — IC50 (ATP luminescence): 8 nM
COc1ccc(C(=O)/C=C/c2ccc(Cl)c(Cl)c2)cc1S(N)(=O)=O — GI50 (SRB; 48 h): 2400 nM
O=C1NCCc2[nH]c(-c3ccncc3)cc21 — IC50: > 10000 nM
COc1ccccc1/C=C/C(=O)c1ccc(OC)c(S(N)(=O)=O)c1 — inhibition (SRB; 10 µM): 73%
CCOC(=O)c1[nH]c(Br)c(-c2ccc(Cl)cc2)c1Br — IC50 (SRB): 919 nM
COc1ccc(N(C)c2nc(C)nc3c2C[C@@H](C)C3)cc1 (racemic) — IC50 (SRB): 17 nM
COc1ccc(-c2ccc(-c3ccc(C(=N)N)nc3)s2)cc1 — GI50 (SRB): 1730 nM
CCOC(=O)c1[nH]c(Br)c(-c2ccc(Br)cc2)c1Br — IC50 (SRB): 312 nM
COc1ccc(C(=O)/C=C/c2cccc(Cl)c2)cc1S(N)(=O)=O — inhibition (SRB; 10 µM): 86%
COc1cccc(Oc2ccccc2NC(=O)CNC(=O)c2cccc3ccccc23)c1 — GI50 (SRB; 48 h): 70.8 nM
CCOC(=O)c1[nH]c(Br)c(-c2ccc(Cl)c(Cl)c2)c1Br — IC50 (SRB): 806 nM
O=C1CCC2(Oc3cccc4cccc(c34)O2)c2c(O)ccc(O)c21 — IC50 (resazurin; 72 h): > 25000 nM
COc1ccc(C(=O)/C=C/c2c(F)cccc2Cl)cc1S(N)(=O)=O — inhibition (SRB; 10 µM): 93%
CCOC(=O)c1[nH]c(Br)c(-c2cccc(OC)c2)c1Br — IC50 (SRB): 633 nM
